Active and inactive are the calls of the source. The rule behind the calls is not given here.
Tests used:
[1] = Antitumor activity against mouse advanced Lewis lung carcinoma allografted in ip dosed BDF1 mouse assessed as increase in host lifespan administered as single dose on day 6 or 7 post-tumor implantation; assay type: functional
In short: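 Advanced Lewis lung model: about 40 mg fragments implanted sc by trocar into BDF1 mice, and mice with tumors of about 400 mg (day 6-7) selected. Tumor weight from calipers, w = ab²/2. Agent given as one ip dose in distilled water or physiological saline. Nontumor-bearing mice received matching doses as toxicity controls.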

Mus musculus [2] = experiment: Antitumor activity against mouse advanced Lewis lung carcinoma allografted in ip dosed BDF1 mouse assessed as complete regression of established tumor administered as single dose on day 6 or 7 post-tumor implantation; assay type: functional, organism-based
In short: (§1)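 BDF1 mice (C57Blk/6 × DBA/2) implanted sc by trocar with Lewis lung tumor fragments of about 40 mg, taken only from bacteriologically sterile donor tumors. Mice bearing tumors of about 400 mg (day 6-7) were selected. Each received a single ip dose on day 7, at or below the LD10 in normal mice. Groups were of 10 mice. Tumor weight was taken from calipers as w = ab²/2, measured at least twice weekly. Matched non-tumor mice served as toxicity controls.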

Mus musculus [3] = experiment: Antitumor activity against mouse early Lewis lung carcinoma allografted in ip dosed BDF1 mouse administered as single dose on 1 or 2 days post-tumor implantation measured for 80 days post-drug treatment; assay type: functional, organism-based
In short: (§2)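 BDF1 mice implanted sc by trocar with ~40 mg Lewis lung fragments from sterile donor tumors. A single ip dose was given on day 1 or 2 after implant, in water or saline vehicle. Cures were scored in animals observed for at least 80 days after treatment. Drug-toxicity controls were matched non-tumor-bearing mice monitored for body weight and deaths.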

Mus musculus [4] = experiment: (§3) Antitumor activity against mouse early Lewis lung carcinoma allografted in ip dosed BDF1 mouse assessed as disease cure administered as single dose on 1 or 2 days post-tumor implantation measured for 80 days post-drug treatment; assay type: functional; in short: as §2
[5] = Ratio of ED50 for antitumor activity against mouse L1210 cells allografted in ip dosed mouse to LD10 for mouse
Mus musculus [6] = experiment: Antitumor activity against mouse advanced Lewis lung carcinoma allografted in BDF1 mouse assessed as disease cure at 32 mg/kg, ip administered as single dose on 7th day post-tumor implantation measured for 80 days post-drug treatment; assay type: functional, organism-based; set-up: dose 32 mg/kg; in short: as §1
Mus musculus [7] = experiment: Antitumor activity against mouse advanced Lewis lung carcinoma allografted in BDF1 mouse assessed as complete regression of established tumor at 32 mg/kg, ip administered as single dose on 7th day post-tumor implantation; assay type: functional, organism-based; set-up: dose 32 mg/kg
In short: (§4)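 BDF1 mice (C57Blk/6 × DBA/2) implanted sc by trocar with about 40 mg Lewis lung tumor fragments from bacteriologically sterile donors. Advanced-disease groups held tumors of about 400 mg by day 6-7, sized by caliper (w = ab²/2). Single ip injection on day 7, in water or saline vehicle, at or below the LD10 in normal mice. Tumors measured at least twice weekly.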

Mus musculus [8] = experiment: Antitumor activity against mouse advanced Lewis lung carcinoma allografted in ip dosed BDF1 mouse assessed as disease cure administered as single dose on day 6 or 7 post-tumor implantation; assay type: functional, organism-based; in short: as §1
[9] = Antitumor activity against mouse advanced Lewis lung carcinoma allografted in BDF1 mouse assessed as increase in host life span at 32 mg/kg, ip administered as single dose on 7th day post-tumor implantation; assay type: functional; conditions: route intraperitoneal; in short: as §4
[10] = Antitumor activity against mouse advanced Lewis lung carcinoma allografted in BDF1 mouse assessed as increase in host life span at 45 mg/kg, ip administered as single dose on 7th day post-tumor implantation; assay type: functional; conditions: route intraperitoneal; in short: as §4
[11] = Antitumor activity against mouse early Lewis lung carcinoma allografted in BDF1 mouse assessed as increase in host life span at 38 mg/kg, ip administered as single dose on 1 or 2 days post-tumor implantation; assay type: functional; conditions: route intraperitoneal
In short: (§5)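 BDF1 mice (C57Blk/6 × DBA/2) implanted sc by trocar with ~40 mg Lewis lung tumor fragments from bacteriologically sterile donor tumors. Single ip dose on day 1 or 2, as a solution or suspension in water (CMC or gum acacia) or saline (HPC or Tween 80). Read-out is […]. Same-dose toxicity controls were run in nontumor-bearing mice.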

[12] = as §3; assay type: functional; in short: as §2
[13] = Antitumor activity against mouse early Lewis lung carcinoma allografted in BDF1 mouse assessed as time delay in tumor growth at 38 mg/kg, ip administered as single dose on 1 or 2 days post-tumor implantation; assay type: functional; conditions: route intraperitoneal
In short: (§6)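 BDF1 mice (C57Blk/6 × DBA/2) implanted sc by trocar with ~40 mg Lewis lung tumor fragments from bacteriologically sterile donors. A single ip dose was given on day 1 or 2, as a solution or suspension in water or saline with suspending agent, at ≤0.5 ml. Tumors were measured by caliper at least twice weekly, with weight = ab²/2. Delay was taken as the days for the tumor to reach 1 g.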

[14] = Antitumor activity against mouse early Lewis lung carcinoma allografted in BDF1 mouse assessed as increase in host life span at 26 mg/kg, ip administered as single dose on 1 or 2 days post-tumor implantation; assay type: functional; conditions: route intraperitoneal; in short: as §5
[15] = Antitumor activity against mouse early Lewis lung carcinoma allografted in BDF1 mouse assessed as time delay in tumor growth at 26 mg/kg, ip administered as single dose on 1 or 2 days post-tumor implantation; assay type: functional; conditions: route intraperitoneal; in short: as §6

Structure (SMILES) | ILS [1] [%] | inhibition (Mus musculus [2]) | other results
O=NN(CCCl)C(=O)N[C@@H]1CCC[C@H](C(=O)O)C1 (relative stereo) | <25 | inactive | –
O=NN(CCCl)C(=O)NC1CCS(=O)(=O)C1 (stereo not given) | <25 | inactive | –
O=NN(CCCl)C(=O)NC1C=CCCC1 (stereo not given) | <25 | inactive | –
O=NN(CCF)C(=O)N[C@H]1CC[C@H](NC(=O)N(CCCl)N=O)CC1 | <25 | inactive | –
C[C@H]1S(=O)(=O)C[C@H](NC(=O)N(CCCl)N=O)CS1(=O)=O | <25 | inactive | Activity (Mus musculus [3]): inactive; Activity (Mus musculus [4]): inactive; Ratio [5]: 0.4
O=NN(CCCl)C(=O)NCCCl [CARMUSTINE] | <25 | inactive | Activity (Mus musculus [6]): inactive; inhibition (Mus musculus [7]): inactive
C[C@H]1S(=O)(=O)C[C@@H](NC(=O)N(CCCl)N=O)CS1(=O)=O | >25 | inactive | Activity (Mus musculus [3]): inactive; Activity (Mus musculus [6]): inactive; Activity (Mus musculus [4]): inactive; Ratio [5]: 0.6; inhibition (Mus musculus [7]): inactive; Activity (Mus musculus [8]): inactive; ILS at 32 mg/kg [9]: 10%
CC(C)[C@H]1CC[C@H](NC(=O)N(CCF)N=O)CC1 | <25 | inactive | –
O=NN(CCF)C(=O)N[C@H]1CC[C@H](C(=O)O)CC1 | – | – | Activity (Mus musculus [8]): Active; ILS at 45 mg/kg [10]: 60%
O=NN(CCCl)C(=O)N[C@H]1CC[C@H](O)CC1 | <25 | inactive | ILS at 38 mg/kg [11]: 146%; Activity [12]: 10%; Ratio [5]: 0.4; Time [13]: 10.2 days; ILS at 26 mg/kg [14]: 84%; Time [15]: 3.3 days
C[C@H]1CC[C@@H](NC(=O)N(CCCl)N=O)CC1 | <25 | inactive | –
O=NN(CCCl)C(=O)NC1CC2CCC1C2 (stereo not given) | >25 | inactive | Activity (Mus musculus [8]): inactive
O=NN(CCCl)C(=O)N[C@H]1CC[C@@H](NC(=O)N(CCCl)N=O)CC1 | <25 | inactive | –

Source: ChEMBL document CHEMBL3271979, “Inhibition of solid tumors by nitrosoureas. 1. Lewis lung carcinoma” (1977)
